Activity, IC50 and Ratio IC50 data for two compounds are collected here from ChEMBL document CHEMBL5325511, “Discovery of N-(4-(Aminomethyl)phenyl)-5-methylpyrimidin-2-amine Derivatives as Potent and Selective JAK2 Inhibitors” (ACS Med Chem Lett, 2023).

One may read the IC50 as the point on the concentration scale where inhibition reaches its midpoint.

The subject of experiment [1] is BaF3. Description: Induction of cell cycle arrest in mouse BaF3 cells harbouring JAK2 […] mutant assessed as accumulation of cells at S phase at 2 nM incubated for 24 hrs by propidium iodide staining based flow cytometry analysis (reference value: 33.80 %). It counts as functional. Background: A flow cytometer gives signals particle by particle.
Experiment [2] has as its system BaF3. Nature of the experiment: Induction of apoptosis in mouse BaF3 cells harbouring JAK2 V617F mutant assessed as necrotic cells at 40 nM incubated for 24 hrs by Annexin V / propidium iodide staining based flow cytometry analysis (reference value: 0.64 %). It counts as functional. Summed up:
(§1)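 Ba/F3 JAK2V617F cells exposed to compound at 20, 40, 80, 160 and 320 nM, then analysed for apoptosis by flow cytometry. Significance vs control by Dunnett's t test.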

For experiment [3], the system named is BaF3. Nature of the experiment: Induction of apoptosis in mouse BaF3 cells harbouring JAK2 V617F mutant assessed as early apoptotic cells at 20 nM incubated for 24 hrs by Annexin V / propidium iodide staining based flow cytometry analysis (reference value: 14.4 %). The format is functional. A digest of the protocol: as §1
Experiment [4] relates to BaF3. Description: Induction of cell cycle arrest in mouse BaF3 cells harbouring JAK2 […] mutant assessed as accumulation of cells at G2/M phase at 16 nM incubated for 24 hrs by propidium iodide staining based flow cytometry analysis (reference value: 9.34 %). It counts as functional.
Experiment [5] addresses T1, Receptor-type tyrosine-protein kinase FLT3 (Homo sapiens, UniProt P36888).
T1 sequence (P36888 whole entry): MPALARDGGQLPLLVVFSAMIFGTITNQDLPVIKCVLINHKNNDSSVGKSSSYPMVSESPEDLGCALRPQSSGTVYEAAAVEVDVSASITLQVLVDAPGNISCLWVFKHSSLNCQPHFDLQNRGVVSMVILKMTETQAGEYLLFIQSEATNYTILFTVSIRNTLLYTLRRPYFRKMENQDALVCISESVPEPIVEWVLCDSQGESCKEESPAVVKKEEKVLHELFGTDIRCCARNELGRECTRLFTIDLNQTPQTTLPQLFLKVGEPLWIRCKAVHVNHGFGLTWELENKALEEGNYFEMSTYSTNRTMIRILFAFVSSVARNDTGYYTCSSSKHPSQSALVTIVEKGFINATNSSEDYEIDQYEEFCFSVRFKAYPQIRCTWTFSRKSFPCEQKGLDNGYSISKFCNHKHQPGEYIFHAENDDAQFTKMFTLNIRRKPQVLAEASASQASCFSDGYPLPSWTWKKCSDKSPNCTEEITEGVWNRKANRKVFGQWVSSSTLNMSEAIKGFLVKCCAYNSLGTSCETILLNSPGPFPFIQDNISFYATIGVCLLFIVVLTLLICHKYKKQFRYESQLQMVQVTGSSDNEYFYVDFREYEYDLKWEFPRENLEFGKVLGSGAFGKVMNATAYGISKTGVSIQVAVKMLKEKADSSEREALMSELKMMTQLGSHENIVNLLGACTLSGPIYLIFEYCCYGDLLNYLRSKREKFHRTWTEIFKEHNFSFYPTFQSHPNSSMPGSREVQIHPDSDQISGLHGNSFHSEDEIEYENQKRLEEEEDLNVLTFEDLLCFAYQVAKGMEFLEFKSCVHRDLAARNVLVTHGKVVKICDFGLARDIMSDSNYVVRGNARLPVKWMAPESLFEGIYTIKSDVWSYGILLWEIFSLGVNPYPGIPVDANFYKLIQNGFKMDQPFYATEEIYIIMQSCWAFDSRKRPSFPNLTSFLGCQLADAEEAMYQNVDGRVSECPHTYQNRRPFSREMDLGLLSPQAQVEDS
Nature of the experiment: Inhibition of FLT3 (unknown origin) in presence of Mg/ATP mixture by [gamma p33]-ATP based radiometric assay. Summed up: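 IC50 values determined by Eurofins Discovery.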

Experiment [6] concerns BaF3. Nature of the experiment: Induction of apoptosis in mouse BaF3 cells harbouring JAK2 V617F mutant assessed as necrotic cells at 160 nM incubated for 24 hrs by Annexin V / propidium iodide staining based flow cytometry analysis (reference value: 0.64 %). The format is functional. A digest of the protocol: as §1
In experiment [7] the test system is BaF3. Description: Induction of cell cycle arrest in mouse BaF3 cells harbouring JAK2 […] mutant assessed as accumulation of cells at G2/M phase at 4 nM incubated for 24 hrs by propidium iodide staining based flow cytometry analysis (reference value: 9.34 %). The format is functional.
In experiment [8] the test system is BaF3. Nature of the experiment: Induction of cell cycle arrest in mouse BaF3 cells harbouring JAK2 […] mutant assessed as accumulation of cells at G0/G1 phase at 0.5 nM incubated for 24 hrs by propidium iodide staining based flow cytometry analysis (reference value: 56.85 %). It counts as functional.
For experiment [9], the system named is BaF3. Nature of the experiment: Induction of apoptosis in mouse BaF3 cells harbouring JAK2 V617F mutant assessed as early apoptotic cells at 320 nM incubated for 24 hrs by Annexin V / propidium iodide staining based flow cytometry analysis (reference value: 14.4 %). The format is functional. A digest of the protocol: as §1
The target of experiment [10] is Tyrosine-protein kinase JAK2 (Mus musculus, UniProt Q62120, V617F). Nature of the experiment: Inhibition of JAK2 V617F mutant in mouse BaF3 cells. The format is cell-based. Summed up:
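Cell proliferation assay. IC50 is the concentration that inhibits proliferation by 50%, taken from dose–response curves. Mean ± SEM of at least three independent experiments.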

A short description of experiment [11]: Selectivity ratio of IC50 for JAK3 (unknown origin) to IC50 for JAK2 (unknown origin).
For experiment [12], the system named is BaF3. Description: Induction of apoptosis in mouse BaF3 cells harbouring JAK2 V617F mutant assessed as necrotic cells at 80 nM incubated for 24 hrs by Annexin V / propidium iodide staining based flow cytometry analysis (reference value: 0.64 %). It counts as functional. A digest of the protocol: as §1
Experiment [13] concerns BaF3. Description: Induction of cell cycle arrest in mouse BaF3 cells harbouring JAK2 […] mutant assessed as accumulation of cells at G2/M phase at 2 nM incubated for 24 hrs by propidium iodide staining based flow cytometry analysis (reference value: 9.34 %). The format is functional.
Experiment [14] concerns BaF3. Description: Induction of apoptosis in mouse BaF3 cells harbouring JAK2 V617F mutant assessed as necrotic cells at 320 nM incubated for 24 hrs by Annexin V / propidium iodide staining based flow cytometry analysis (reference value: 0.64 %). The format is functional. Summed up: as §1

Sequence of Tyrosine-protein kinase JAK2 (Q62120 as listed by the source V617F): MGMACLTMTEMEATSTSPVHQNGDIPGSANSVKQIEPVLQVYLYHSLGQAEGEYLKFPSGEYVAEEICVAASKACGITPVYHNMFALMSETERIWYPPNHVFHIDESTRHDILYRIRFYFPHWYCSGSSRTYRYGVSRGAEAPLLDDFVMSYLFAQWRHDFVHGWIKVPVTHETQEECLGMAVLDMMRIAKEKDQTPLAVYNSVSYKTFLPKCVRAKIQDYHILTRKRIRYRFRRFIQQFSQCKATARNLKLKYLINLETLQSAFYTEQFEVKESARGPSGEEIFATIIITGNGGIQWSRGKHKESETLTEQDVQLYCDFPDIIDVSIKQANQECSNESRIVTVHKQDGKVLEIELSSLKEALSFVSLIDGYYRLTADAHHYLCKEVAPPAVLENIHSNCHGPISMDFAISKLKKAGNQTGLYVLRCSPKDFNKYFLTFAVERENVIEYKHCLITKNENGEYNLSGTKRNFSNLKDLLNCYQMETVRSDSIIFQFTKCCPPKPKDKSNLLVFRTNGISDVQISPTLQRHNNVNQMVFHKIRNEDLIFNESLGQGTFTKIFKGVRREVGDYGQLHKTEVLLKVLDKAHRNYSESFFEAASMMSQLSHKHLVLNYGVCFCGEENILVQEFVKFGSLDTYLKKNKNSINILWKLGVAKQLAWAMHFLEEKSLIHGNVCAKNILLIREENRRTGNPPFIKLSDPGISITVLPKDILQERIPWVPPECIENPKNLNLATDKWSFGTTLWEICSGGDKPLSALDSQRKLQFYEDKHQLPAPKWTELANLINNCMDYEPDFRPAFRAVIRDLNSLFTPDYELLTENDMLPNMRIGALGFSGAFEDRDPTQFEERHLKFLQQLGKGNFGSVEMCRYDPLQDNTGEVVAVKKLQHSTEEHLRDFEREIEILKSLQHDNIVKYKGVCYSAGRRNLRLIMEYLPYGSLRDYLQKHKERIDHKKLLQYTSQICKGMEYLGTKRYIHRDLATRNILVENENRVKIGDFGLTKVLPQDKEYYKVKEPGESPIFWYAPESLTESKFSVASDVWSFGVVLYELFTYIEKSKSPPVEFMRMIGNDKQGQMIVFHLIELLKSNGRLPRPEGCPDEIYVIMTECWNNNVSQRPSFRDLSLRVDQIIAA

`C=CS(=O)(=O)NCc1ccc(Nc2ncc(C)c(-c3cnn(C(C)C)c3)n2)cc1`: the Activity in [1] is reported as 30.58%; in experiment [2] it was 3.27%; in [3], 24.7%; in [4], 9.93%; in experiment [6], 3.8%; in [7], 7.62%. Besides, the Activity in experiment [8] worked out at 59.23%; in experiment [9], 31%; in [12], 3.39%; in [13] it was 8.29%; in [14] it was 4.33%. The IC50 amounted to 467 nM in experiment [5] and 25.3 nM in experiment [10]. Further, the Ratio IC50 in experiment [11] was 54.6.
Regarding `Cc1cnc(Nc2ccc3c(c2)CCN(C(=O)/C=C/CN(C)C)C3)nc1-c1cnn(C(C)C)c1`, the Activity turned out to be 27.94% in [1]; 0.89% in [2]; 18.4% in experiment [3]; 8.95% in experiment [4]; 1.89% in [6]; 9.33% in [7]. Besides, the Activity in experiment [8] is given as 55.96%; in [9], 47%; in [12], 2.64%; in experiment [13] it was 15.52%; in [14], 3.48%. For the same compound, the IC50 turned out to be 62 nM in experiment [5] and 41 nM in [10] (baf3). Further, the Ratio IC50 in experiment [11] is 31.
